pIC50: −log10 of the molar value.
What was measured:
Assay type in all cases: functional, cell-based
UACC-62 = assay: Antitumor activity against human UACC62 cells by SRB colorimetric assay
In short: (§1)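 NCI sulforhodamine B colorimetric growth assay in 96-well plates. Each compound tested at four concentrations in 10-fold dilutions. Doxorubicin as positive control. IC50 taken from concentration–response curves as the concentration giving 50% reduction in cell growth versus untreated control cells.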

MCF7 = assay: Antitumor activity against human MCF7 cells by SRB colorimetric assay; in short: as §1
HT-29 = assay: Antitumor activity against human HT-29 cells by SRB colorimetric assay; in short: as §1
K562 = assay: Antitumor activity against human K562 cells by SRB colorimetric assay; in short: as §1
OVCAR = assay: Antitumor activity against human OVCAR cells by SRB colorimetric assay; in short: as §1
786-0 = assay: Antitumor activity against human 786-0 cells by SRB colorimetric assay; in short: as §1
NCI-H460 = assay: Antitumor activity against human NCI-H460 cells by SRB colorimetric assay; in short: as §1
[1] = Antitumor activity against human PCO3 cells by SRB colorimetric assay; in short: as §1

| Structure (SMILES) | pIC50 (UACC-62) | pIC50 (MCF7) | pIC50 (HT-29) | pIC50 (K562) | pIC50 (OVCAR) | pIC50 (786-0) | pIC50 (NCI-H460) | pIC50 [1] |
| --- | --- | --- | --- | --- | --- | --- | --- | --- |
| CC(C)=NNC(=O)c1cc2c([nH]c3ccccc32)c(-c2ccc(N(C)C)cc2)n1 | 4.99 | 4.78 | 4.45 | 4.63 | 4.39 | 4.58 | 4.59 | 4.72 |
| COc1ccc(/C=N/NC(=O)c2cc3c([nH]c4ccccc43)c(-c3ccccc3)n2)cc1 | 4.18 | 4.96 | 4.41 | 4.84 | 5.00 | < 4.00 | 4.23 | 4.23 |
| CC(C)=NNC(=O)c1cc2c([nH]c3ccccc32)c(-c2ccc(O)cc2)n1 | 4.45 | 4.61 | < 4.00 | 4.74 | < 4.00 | 4.61 | 4.42 | 4.71 |
| COc1ccc(-c2nc(C(=O)N/N=C/c3ccccc3)cc3c2[nH]c2ccccc23)cc1 | 5.46 | 4.44 | 4.44 | 5.49 | 4.49 | 4.03 | 5.46 | 4.58 |
| COc1ccc(-c2nc(C(=O)N/N=C/c3ccccc3Cl)cc3c2[nH]c2ccccc23)cc1 | 5.25 | 4.98 | 5.90 | 5.60 | 5.13 | 5.60 | 5.84 | 5.34 |
| O=C(N/N=C/c1ccccc1)c1cc2c([nH]c3ccccc32)c(-c2ccc(O)cc2)n1 | 5.50 | 5.05 | 5.36 | 5.37 | 5.90 | 5.36 | 4.70 | 5.65 |
| COc1ccc(-c2nc(C(=O)NN=C(C)C)cc3c2[nH]c2ccccc23)cc1 | 4.39 | < 4.00 | < 4.00 | < 4.00 | < 4.00 | < 4.00 | < 4.00 | < 4.00 |
| O=C(NN=C1CCCC1)c1cc2c([nH]c3ccccc32)c(-c2ccc([N+](=O)[O-])cc2)n1 | < 4.00 | < 4.00 | < 4.00 | < 4.00 | < 4.00 | < 4.00 | < 4.00 | < 4.00 |
| COc1ccc(-c2nc(C(=O)NN=C(C)C)cc3c2[nH]c2ccccc23)cc1O | < 4.00 | < 4.00 | < 4.00 | < 4.00 | < 4.00 | 4.15 | < 4.00 | < 4.00 |
| O=C(NN=C1CCCC1)c1cc2c([nH]c3ccccc32)c(-c2ccccc2Cl)n1 | 4.93 | 5.13 | 4.70 | < 4.00 | 4.95 | 4.93 | 4.86 | 4.82 |
| O=C(N/N=C/c1ccccc1)c1cc2c([nH]c3ccccc32)c(-c2ccccc2)n1 | 4.59 | 4.80 | < 4.00 | 4.10 | 4.98 | < 4.00 | 5.07 | 4.93 |
| CN(C)c1ccc(-c2nc(C(=O)NN=C3CCCCC3)cc3c2[nH]c2ccccc23)cc1 | < 4.00 | < 4.00 | – | < 4.00 | < 4.00 | < 4.00 | < 4.00 | < 4.00 |
| COc1ccc(/C=N/NC(=O)c2cc3c([nH]c4ccccc43)c(-c3ccc(O)cc3)n2)cc1 | 5.41 | < 4.00 | 4.02 | 4.06 | 6.43 | 4.21 | 5.01 | – |
| O=C(N/N=C/c1ccc([N+](=O)[O-])cc1)c1cc2c([nH]c3ccccc32)c(-c2ccc([N+](=O)[O-])cc2)n1 | < 4.00 | < 4.00 | < 4.00 | < 4.00 | < 4.00 | < 4.00 | < 4.00 | < 4.00 |
| COc1ccc(-c2nc(C(=O)NN=C3CCCC3)cc3c2[nH]c2ccccc23)cc1O | < 4.00 | < 4.00 | – | < 4.00 | < 4.00 | 4.01 | < 4.00 | < 4.00 |
| O=C(NN=C1CCCCC1)c1cc2c([nH]c3ccccc32)c(-c2ccc([N+](=O)[O-])cc2)n1 | < 4.00 | 4.59 | < 4.00 | < 4.00 | < 4.00 | 4.14 | < 4.00 | < 4.00 |
| COc1ccc(-c2nc(C(=O)N/N=C/c3ccc([N+](=O)[O-])cc3)cc3c2[nH]c2ccccc23)cc1 | < 4.00 | < 4.00 | < 4.00 | < 4.00 | < 4.00 | < 4.00 | < 4.00 | < 4.00 |

| Structure (SMILES) | pIC50 (UACC-62) | pIC50 (MCF7) | pIC50 (HT-29) | pIC50 (K562) | pIC50 (OVCAR) | pIC50 (786-0) | pIC50 (NCI-H460) | pIC50 [1] |
| --- | --- | --- | --- | --- | --- | --- | --- | --- |
| O=C(N/N=C/c1ccccc1)c1cc2c([nH]c3ccccc32)c(-c2ccc([N+](=O)[O-])cc2)n1 | 4.93 | 4.60 | 4.73 | 4.84 | 5.69 | 4.52 | 4.86 | 4.80 |
| O=C(N/N=C/c1ccc([N+](=O)[O-])cc1)c1cc2c([nH]c3ccccc32)c(-c2cccc([N+](=O)[O-])c2)n1 | 5.49 | 4.89 | 5.13 | 5.37 | 4.33 | < 4.00 | 5.17 | 4.60 |
| O=C(N/N=C/c1ccc([N+](=O)[O-])cc1)c1cc2c([nH]c3ccccc32)c(-c2ccc(O)cc2)n1 | 5.35 | 4.91 | 5.41 | 5.43 | 4.29 | 5.02 | < 4.00 | 4.89 |
| COc1ccc(-c2nc(C(=O)N/N=C/c3ccccc3Cl)cc3c4ccccc4n(C)c23)cc1 | < 4.00 | 4.85 | < 4.00 | < 4.00 | < 4.00 | < 4.00 | < 4.00 | < 4.00 |
| CN(C)c1ccc(/C=N/NC(=O)c2cc3c4ccccc4n(C)c3c(-c3cccc([N+](=O)[O-])c3)n2)cc1 | < 4.00 | < 4.00 | < 4.00 | < 4.00 | < 4.00 | 5.91 | < 4.00 | < 4.00 |
| O=C(N/N=C/c1ccccc1)c1cc2c([nH]c3ccccc32)c(-c2cccc([N+](=O)[O-])c2)n1 | 5.92 | 5.58 | 5.71 | 5.91 | 5.21 | 5.42 | 5.71 | < 4.00 |
| O=C(NN=C1CCCCC1)c1cc2c([nH]c3ccccc32)c(-c2cccc([N+](=O)[O-])c2)n1 | < 4.00 | < 4.00 | < 4.00 | 4.06 | < 4.00 | < 4.00 | < 4.00 | < 4.00 |
| COc1ccc(/C=N/NC(=O)c2cc3c([nH]c4ccccc43)c(-c3ccc([N+](=O)[O-])cc3)n2)cc1 | 5.01 | 5.09 | 5.05 | 5.12 | 4.67 | 4.85 | 5.34 | 5.12 |
| O=C(N/N=C/c1ccccc1Cl)c1cc2c([nH]c3ccccc32)c(-c2ccc(O)cc2)n1 | 5.81 | 5.15 | 5.77 | 5.78 | 5.74 | 5.49 | 5.66 | 5.69 |
| CN(C)c1ccc(/C=N/NC(=O)c2cc3c([nH]c4ccccc43)c(-c3ccccc3)n2)cc1 | 4.06 | 4.12 | < 4.00 | < 4.00 | 4.12 | < 4.00 | < 4.00 | 4.06 |
| COc1ccc(/C=N/NC(=O)c2cc3c([nH]c4ccccc43)c(-c3ccc(OC)cc3)n2)cc1 | 4.04 | 4.15 | < 4.00 | < 4.00 | < 4.00 | < 4.00 | 4.45 | < 4.00 |
| O=C(NN=C1CCCC1)c1cc2c([nH]c3ccccc32)c(-c2cccc([N+](=O)[O-])c2)n1 | < 4.00 | < 4.00 | < 4.00 | < 4.00 | < 4.00 | < 4.00 | < 4.00 | < 4.00 |
| COc1ccc(-c2nc(C(=O)N/N=C/c3ccccc3)cc3c4ccccc4n(C)c23)cc1 | < 4.00 | < 4.00 | < 4.00 | < 4.00 | < 4.00 | 5.86 | < 4.00 | < 4.00 |
| O=C(N/N=C/c1ccccc1Cl)c1cc2c([nH]c3ccccc32)c(-c2ccc([N+](=O)[O-])cc2)n1 | 5.60 | 4.74 | 5.41 | 5.20 | 5.34 | 5.56 | 4.42 | 4.74 |
| CC(C)=NNC(=O)c1cc2c([nH]c3ccccc32)c(-c2ccc([N+](=O)[O-])cc2)n1 | < 4.00 | < 4.00 | < 4.00 | < 4.00 | < 4.00 | < 4.00 | < 4.00 | < 4.00 |
| COc1ccc(-c2nc(C(=O)N/N=C/c3ccc(N(C)C)cc3)cc3c2[nH]c2ccccc23)cc1 | < 4.00 | < 4.00 | < 4.00 | < 4.00 | < 4.00 | < 4.00 | < 4.00 | < 4.00 |
| CN(C)c1ccc(/C=N/NC(=O)c2cc3c([nH]c4ccccc43)c(-c3ccc(O)cc3)n2)cc1 | 4.05 | < 4.00 | < 4.00 | < 4.00 | 5.90 | < 4.00 | 4.16 | – |

— ChEMBL document CHEMBL1914299, “Synthesis and antitumor activity of β-carboline 3-(substituted-carbohydrazide) derivatives” (Bioorg Med Chem, 2011)
